Test results: ChEMBL document CHEMBL1125797, “Synthesis, characterization and myocardial uptake of cationic bis(arene)technetium(I) complexes” (J Med Chem, 1991)

How the values were obtained:
[1] = organism: Homo sapiens; assay: The compound was tested for the plasma binding in human; format: functional
Procedure, shortened: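 Fresh heparinized human plasma (1.0 mL, obtained daily) was spiked with 0.02 mL test solution and incubated about 15 min. Duplicate samples went through saline-equilibrated Sephadex G-25 desalting columns by centrifugation. Eluate and gel were γ-counted for 1 min or to 1% σ error. % bound = net cpm eluate / net cpm (eluate + gel) × 100.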

[2] = organism: Rattus norvegicus; assay: The compound was tested for the plasma binding in rat; format: functional
Procedure, shortened: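 Plasma protein binding was measured in rat plasma samples collected during the rat biodistribution studies, after tail vein injection of the 99mTc complex in saline (~25 μCi/kg).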

[3] = system: Rattus norvegicus; assay: Biodistribution of compound in rat blood after 5 min of administration; format: ADME, organism-based; settings: in vivo
Procedure, shortened: (§1)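 Female Sprague-Dawley rats (150–200 g) received the 99mTc complex in normal saline (~12.5 μCi/mL) via a lateral tail vein at ~25 μCi/kg. They were killed by cervical dislocation 5 min after injection. Tissues were washed with saline, blotted, weighed and γ-counted, and the read-out was percent injected dose per g tissue.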

[4] = system: Rattus norvegicus; assay: Biodistribution of compound in rat heart after 5 min of administration; format: ADME, organism-based; settings: in vivo; procedure, shortened: as §1
[5] = system: Rattus norvegicus; assay: Biodistribution of compound in rat kidney after 5 min of administration; format: ADME, organism-based; settings: in vivo; procedure, shortened: as §1
[6] = system: Rattus norvegicus; assay: Biodistribution of compound in rat liver after 5 min of administration; format: ADME, organism-based; settings: in vivo; procedure, shortened: as §1
[7] = system: Rattus norvegicus; assay: Biodistribution of compound in rat lung after 5 min of administration; format: ADME, organism-based; settings: in vivo
Procedure, shortened: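 Rats received the 99mTc complex in normal saline (~12.5 μCi/mL) by lateral tail vein injection at ~25 μCi/kg and were killed by cervical dislocation at the stated time. Tissues were washed with saline, blotted, weighed and γ-counted to give percent injected dose/g. Time-course values are averages of male and female rats.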

[8] = system: Rattus norvegicus; assay: Biodistribution of compound in rat muscle after 5 min of administration; format: ADME, organism-based, Muscle tissue; settings: in vivo
Procedure, shortened: as §1, with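 “the” for “the 99mTc”, “through” for “via”, “Rats” for “They”, “γ-counted to give” for “γ-counted, and the read-out was”, “dose/g” for “dose per g”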

Row | Substance | PPB [1] [%] | PPB [2] [%] | Dose/g [3] [%] | Dose/g [4] [%] | Dose/g [5] [%] | Dose/g [6] [%] | Dose/g [7] [%] | Dose/g [8] [%]
1 | Bis(m-xylene)technetium | 11 | 12 | – | – | – | – | – | –
2 | BIS(TOLUENE)TECHNETIUM | – | – | 0.2 | 0.22 | 3.4 | 2.6 | 0.51 | 0.069
